Assay results from different studies.
Protocols differ between the studies behind these lines.
Cell line: HepG2
Observed: cell growth or viability

N=C(N)NCc1ccc(NC(=O)c2ccc(C(=O)Nc3ccc(C4=CCN(C(=N)N)CC4)cc3)cn2)cc1
CC50 (MTS; 24 h): 739 µM

CCc1ncn(CC(c2c[nH]c3ccc(C)cc23)c2c[nH]c3ccc(C)cc23)c1C(=O)OC
CC50 (MTS; 24 h): > 20 µM

N=C(N)NCc1ccc(NC(=O)c2ccc(C(=O)Nc3ccc(C4=CCN(C(=N)N)CC4)nn3)cc2)cc1
CC50 (MTS; 24 h): 326 µM

COC(=O)c1c(C)ncn1CC(c1c[nH]c2cc(Br)ccc12)c1c[nH]c2cc(Br)ccc12
CC50 (MTS; 24 h): > 20 µM

N=C(N)NCc1ccc(NC(=O)C23CCC(C(=O)Nc4ccc(C5=CCN(C(=N)N)CC5)cc4)(CC2)CC3)cc1
CC50 (MTS; 24 h): 253 µM

C[C@@H]1[C@H](O)[C@@H](C)/C=C/C=C/C=C/C=C/C=C/C=C/C=C/[C@H](O[C@@H]2O[C@H](C)[C@@H](O)[C@H](N)[C@@H]2O)C[C@@H]2O[C@](O)(C[C@@H](O)C[C@@H](O)[C@H](O)CC[C@@H](O)C[C@@H](O)CC(=O)O[C@H]1C)C[C@H](O)[C@H]2C(=O)O
CC50 (MTS; 24 h): 4.6 µM

CCCCCCCCCCCC(=O)Nc1nc(N)nc2c1ncn2[C@H]1CO[C@@H](CO)O1
CC50: > 100 µM

CC(=O)Nc1ccc(O)cc1
CC50 (ATP luminescence): > 1000 µM

CCOC(=O)c1cn(CC(c2cn(C)c3ccc(C)cc23)c2cn(C)c3ccc(C)cc23)c(C)c1C(=O)OC
CC50 (MTS; 24 h): > 20 µM

Cc1cc(Nc2ccc(S(F)(F)(F)(F)F)cc2)n2ccnc2n1
CC50: > 50 µM

COC(=O)c1c(C)ncn1CC(c1c[nH]c2ccccc12)c1c[nH]c2ccccc12
CC50 (MTS; 24 h): > 20 µM

Cc1cnc(Nc2ccc(C(=O)N3CCC(N4CCCC4)CC3)cc2)nc1-c1ccc(Cl)s1
CC50 (44 h): 10.5 µM

COc1ccc(NC(=O)N2CCCCN3[C@H](CN(C)S(C)(=O)=O)[C@H](c4ccc(C#Cc5ccccc5)cc4)[C@@H]3C2)cc1
CC50: > 40 µM

COc1cc(/C=C/C(=O)CC(=O)/C=C/c2ccc(O)c(OC)c2)ccc1O
CC50 (MTT; 24 h): ~42 µM

N=C(N)N1CC=C(c2coc(C(=O)Nc3ccc(C4=CCN(C(=N)N)CC4)c(F)c3)c2)CC1
CC50 (MTS; 24 h): 129 µM

O=C(c1ccc(Nc2ncc(Cl)c(-c3ccc(Cl)s3)n2)cc1)N1CCC(N2CCCC2)CC1
CC50 (44 h): 5.1 µM
